Experimental data from different studies.
Protocols differ between the studies behind these lines.
Target: Calcium/calmodulin-dependent protein kinase type 1D (CAMK1D, Homo sapiens, UniProt Q8IU85)

The remaining binding of CNC(=O)c1ccc(Nc2ncc(C(F)(F)F)c(NCc3nccnc3N(C)S(C)(=O)=O)n2)cc1 is reported as 100% (cell-free assay, competition with immobilised ligand; 0.1 µM).
C[C@@H]1CCN(c2nccc(-c3cnn4ncccc34)n2)C1 has a remaining binding of 86% (binding; 1 µM).
O=C(N1CCS(=O)(=O)CC1)N1C[C@H](c2ccc(OC(F)(F)F)cc2)C[C@H](c2nc(C3CC3)no2)C1 has a remaining binding of 91% (cell-free assay, competition with immobilised ligand; 1 µM).
For COc1cnc(Nc2cccc(S(N)(=O)=O)c2)nc1N1CCN(c2ccccc2)CC1, the remaining binding was 100% (binding, competition with immobilised ligand; 1 µM).
N[C@H]1CCN(c2nccc(-c3cnn4ncccc34)n2)C1 has a remaining binding of 91% (binding; 1 µM).
c1cncc(-c2cccc(Nc3nccc(NC4CCCCC4)n3)c2)c1 gave a remaining binding of 72% (binding, competition with immobilised ligand; 10 µM).
For CN(C)c1nccc(-c2cnn3ncccc23)n1, the remaining binding was 100% (binding; 1 µM).
N#Cc1ccc(Nc2ccc3[nH]c(=O)[nH]c3c2)c(Cl)c1 has a remaining binding of 92% (cell-free assay, competition with immobilised ligand; 1 µM).
c1cnn2ncc(-c3ccnc(N4CCC45COC5)n3)c2c1 has a remaining binding of 89% (binding; 1 µM).
O=C(NCCCN1CCOCC1)c1ccc(Nc2nccc(-c3cc4ccccc4s3)n2)cc1 has a remaining binding of 48% (binding, competition with immobilised ligand; 1 µM).
Cc1nc(C2CCN(C(=O)c3ccc(OC(F)(F)F)cc3N)CC2)c2ncc(N3CCN(C)CC3)cc2n1 has a remaining binding of 100% (cell-free assay, competition with immobilised ligand; 1 µM).
For COc1ncc2cc3ccccc3nc2c1C#N, the remaining binding was 98% (cell-free assay, competition with immobilised ligand; 5 µM).
Nc1ncc2c(n1)-c1c([nH]c3ccc(C#CC4CC4)cc13)CCCC2 gave a remaining binding of 100% (binding, competition with immobilised ligand; 1 µM).
With COc1ccc2c(c1)O[C@@H](c1ccc(OC)c(OC)c1)C[C@H]2NC(=O)C1(c2ccc3c(c2)OC(F)(F)O3)CC1 the remaining binding was 94% (cell-free assay, competition with immobilised ligand; 1 µM).
O=C(NCC1CCOCC1)c1n[nH]cc1NC(=O)c1c(F)cccc1F gave a remaining binding of 96% (binding, competition with immobilised ligand; 1 µM).
O=C(c1ccc(Nc2nccc(-c3cc4ccccc4s3)n2)cc1)N1CCC(N2CCCC2)CC1 has a remaining binding of 31% (binding, competition with immobilised ligand; 1 µM).
CN(C)c1ncc(F)c(-c2cnn3ncccc23)n1 gave a remaining binding of 78% (binding; 1 µM).
For Cn1nc(C(=O)NCc2ccc(C(=O)O)cc2)cc1-c1ccc2[nH]ccc2c1, the remaining binding was 95% (cell-free assay, competition with immobilised ligand; 0.1 µM).
For CN(c1nccc(-c2cnn3ncccc23)n1)C1CC1, the remaining binding was 100% (binding; 1 µM).
CNC(=O)Nc1ccc2c(c1)[C@@]1(CC2)OC(=O)N(CC(=O)N(Cc2ccc(F)cc2)[C@@H](C)C(F)(F)F)C1=O has a remaining binding of 100% (cell-free assay, competition with immobilised ligand; 1 µM).
COc1ccnn2ncc(-c3ccnc(N(C)C)n3)c12 has a remaining binding of 100% (binding; 1 µM).
For O=C(c1ccc(Nc2ncc(Cl)c(-c3ccc(Cl)s3)n2)cc1)N1CCC(N2CCCC2)CC1, the remaining binding was 22% (binding, competition with immobilised ligand; 1 µM).
